# Screening results (PubChem)
# In the library only some 1.3% were active in any assay of this set; here they are far more common.
# CHT allo act: human CHT allosteric activation | B-score at 10 µM | 0.49% of 310,000 active | Q9GZV3 | CHT-expressing cells, membrane potential dye, choline EC20; hits give high values; LV-AA mutant CHT in HEK293 cells | AID 488977;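 active = initial fluorescence not abnormally high and integrated response B-score, plate-corrected, over 3 SD above library mean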
# procasp7 counter: counter-screen for procaspase-3 activators: activators of human procaspase-7; P55210; recombinant procaspase-7, Ac-DEVD-pNA absorbance 405 nm; D23A/D198A/D206A triple mutant, cannot self-cleave; scale: DMSO 0, 5 µM enzyme 100; activation, % at 8.5 µM; 0.093% of 330,000 active; AID 463210;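 active = percent activation above the screen-wide mean plus 3 SD, cut at about 25% in these data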
# Target sequence (P55210 whole entry D23A/D198A/D206A): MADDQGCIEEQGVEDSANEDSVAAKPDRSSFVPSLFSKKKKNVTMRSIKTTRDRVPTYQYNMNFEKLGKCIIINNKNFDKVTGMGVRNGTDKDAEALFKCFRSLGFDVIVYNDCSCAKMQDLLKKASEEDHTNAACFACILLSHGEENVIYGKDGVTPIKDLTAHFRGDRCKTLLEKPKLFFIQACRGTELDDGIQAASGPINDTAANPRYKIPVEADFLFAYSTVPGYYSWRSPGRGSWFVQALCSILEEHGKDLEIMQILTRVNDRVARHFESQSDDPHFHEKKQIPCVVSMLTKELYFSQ
#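 Test system: Procaspase-7 triple mutant (PC-7 D3A). Also added: Ac-DEVD-pNA substrate, 400 µM as added. Schedule: 1 h enzyme–compound preincubation and 2 h substrate reaction, both 25 °C. Signal: p-Nitroaniline absorbance at 405 nm, read at 0 and 120 min. Control set: low DMSO alone, high DMSO plus 5 µM PC-7.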
# procasp3 activ: activators of human procaspase-3. P42574. recombinant procaspase-3 D3A, Ac-DEVD-pNA absorbance 405 nm. activation, % at 8.5 µM. 0.11% of 330,000 active;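 active = activation above the mean of all tested compounds plus 3 SD, cut at about 21% in these data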;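 also: 0% = DMSO alone and 100% = DMSO wells spiked with extra 5 µM PC-3 D3A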
# Target sequence (P42574 whole entry D9A/D28A/D175A): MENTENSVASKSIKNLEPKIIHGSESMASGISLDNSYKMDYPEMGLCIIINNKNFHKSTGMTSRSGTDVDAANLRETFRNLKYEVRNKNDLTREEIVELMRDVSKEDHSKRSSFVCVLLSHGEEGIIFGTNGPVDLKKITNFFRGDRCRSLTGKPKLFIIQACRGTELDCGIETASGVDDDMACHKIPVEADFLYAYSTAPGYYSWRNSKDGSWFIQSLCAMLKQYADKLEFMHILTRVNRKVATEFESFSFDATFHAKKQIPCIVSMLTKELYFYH
#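 Assay system – Procaspase-3 D3A mutant, all three cleavage aspartates alanine · Controls – DMSO-only low control, 5 µM PC-3 D3A high control · Schedule – 1 h compound preincubation, 2 h substrate hydrolysis at 25 °C · Signal – 405 nm absorbance of p-nitroaniline, reads at 0 and 120 min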
# CHT block: inhibitors of human choline transporter CHT. Q9GZV3. B-score at 10 µM. 0.86% of 310,000 active. CHT-expressing cells, membrane potential dye, choline response; hits give low values;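 active = B-score over 3 SD under the library average, and starting fluorescence ratio not unusually high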;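 also: choline stimulus applied at its EC90 after an EC20 pre-addition; B-score computed on integrated fluorescence ratio after choline addition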
# CHT block conf: confirmation of human choline transporter CHT inhibitors | CHT-expressing cells, choline membrane potential dye; LV-to-AA substituted CHT, HEK293 cells | AID 493221 | CHT activity remaining % of control (hits give low values), % at 10 µM | shares compounds with CHT block | 70% of 2,400 active;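 active = choline transporter activity left, mean of duplicates at 10 µM, below buffer-only control mean minus 3 SD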;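 also: depolarization triggered by choline at its EC90 following an EC20 pre-addition; 0% = hemicholinium-3 full block and 100% = buffer-only control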
# HEK293 CHT ctr: counter-screen for CHT inhibitors: effect in parental HEK293 cells; shares compounds with CHT block; membrane potential dye, choline response; active = decrease or increase beyond buffer ±3SD; membrane potential ratio readout (active if shifted either direction beyond buffer ±3SD; no single direction) at 10 µM; 4% of 2,400 active; AID 493222;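 also: parental cells lack the transporter so any hit is non-specific; ratio is peak minus trough fluorescence over baseline after EC90 choline challenge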
# An asterisk follows results filed as active; i = inactive; . = no result shown.
SMILES,CHT allo act,procasp7 counter,procasp3 activ,CHT block,CHT block conf,HEK293 CHT ctr
CC[n+]1c(S(=O)(=O)[O-])ccc2ccc(C)cc21,i,7,0,i,.,.
CCCc1nc2oc(C(=O)OCC)c(N)c2c2c1COC(C)(C)C2,i,20,-8,-6.3*,33%*,i
CCOc1ccc(NC(=O)Cn2nc(-c3ccccc3Cl)n(CC)c2=S)cc1,i,16,6,i,i,i
Cc1ccnc2nc(C(=O)NC3=NCCS3)nn12,i,2,2,i,.,.
Cc1cc(=O)[nH]c(SCC(=O)/C=C2\N(C)c3ccccc3C2(C)C)n1,i,1,2,-5*,69%*,i
OCc1ccccc1OCCOc1ccc(Cl)c2cccnc12,i,-2,-1,-9.7*,44%*,i
Cc1csc(NC(=O)CCN2C(=O)c3ccccc3S2(=O)=O)n1,i,-5,-6,-5.9*,69%*,i
O=[N+]([O-])c1cc([N+](=O)[O-])c2c(=Nc3ccccc3)n(-c3ccccc3)n(O)c2c1,i,4,10,-6.2*,61%*,i
COc1cc(CCC(=O)NCc2ccc(Cl)cc2)cc(OC)c1OC,i,6,4,i,.,.
CCn1c(SCc2nc(-c3ccc(Cl)cc3)no2)nnc1-c1ccco1,i,-2,4,-13*,3.1%*,i
C#CC[N+]1(CC#Cc2cccc(C)c2)CCCCC1,i,2,-11,-6.7*,39%*,i
CN(C)C(CNC(=O)c1coc2ccccc2c1=O)c1ccccc1 (stereo not given),i,-12,0,i,.,.
O=C(NCCCn1ccnc1)c1cn(-c2ccccc2)nc1-c1ccc(F)cc1,i,1,-1,-6.9*,36%*,i
CCCCNS(=O)(=O)c1ccc2nc(SCC(=O)c3ccccc3OC)[nH]c2c1,i,13,-2,-9.7*,50%*,i
Cc1ccc(NC(=O)CN(C)C(=O)COC(=O)CNS(=O)(=O)c2ccc(Br)cc2Cl)cc1,i,-2,3,-6.3*,67%*,i
CCOc1ccc(NC(=O)CN(C)C(=O)C2=COCCO2)cc1OCC,i,-5,2,i,.,.
CC/C(=C/c1sc2ccc(C)cc2[n+]1CCO)SC,i,-29,-22,i,.,.
O=C(CN1CCN(S(=O)(=O)c2cccc(Br)c2)CC1)N1CCCCC1,.,2,0,.,.,.
Cc1cc(C)cc(NC(=O)c2cc3c(=O)n4ccccc4nc3s2)c1,i,7,-1,i,.,.
O=[N+]([O-])c1cccc(S(=O)(=O)Nc2ccc(Cc3ccncc3)cc2)c1,i,4,1,-6.1*,59%*,i
COc1ccc(Nc2nc3nonc3nc2N2CCCCC2)cc1,i,1,-5,i,.,.
Cc1ccnc(SCc2cc(=O)c(OC(=O)c3ccco3)co2)n1,i,7,-10,-5.8*,61%*,i
Cc1ccc(OCC(=O)Oc2c(C)cccc2C)cc1C,i,-10,9,i,.,.
Nc1ccccc1-c1nc2ccccc2s1,i,-3,-7,i,.,.
O=Cc1ccc(Cl)c(Cl)c1,.,7,-1,.,.,.
SMILES,CHT allo act,procasp7 counter,procasp3 activ,CHT block,CHT block conf,HEK293 CHT ctr
CCCn1c(=N)c(C(=O)NC2CCCC2)cc2c(=O)n3cccc(C)c3nc21,i,-2,-12,i,.,.
COc1ccc(C(=O)N(C)CCCC2CCCC2)cc1OC1CCN(C(C)C)CC1,i,1,8,-7*,23%*,i
CCn1c(-c2cc(-c3cccc(OC)c3)nc3ccccc23)n[nH]c1=S,i,-18,-15,i,.,.
Cc1ccc(S(=O)(=O)NNC(=O)c2sc3nc(C)cc(C)c3c2-n2cccc2)cc1,i,-4,-2,-5*,i,i
CSc1nc(SCC(=O)NC(c2ccccc2)c2ccccc2)c2c3c(sc2n1)CN(C)CC3,i,-5,-8,i,.,.
CCCCN(CC)CCCNC(=O)c1cn(C)c2ccc(S(=O)(=O)N(C)C3CCCCC3)cc2c1=O,i,8,6,i,.,.
CC1CCCC(NC(=O)Cn2c(Cl)nc3c2c(=O)n(C)c(=O)n3C)C1C (stereo not given),.,5,3,.,.,.
COc1ccc(-c2cc(=O)oc(-c3cccc(C)c3)n2)cc1,i,4,3,-14*,i,i
CC1CCN(S(=O)(=O)c2ccc3c(c2)N(CC(=O)NCCCN2C(C)CCCC2C)C(=O)CO3)CC1 (stereo not given),i,7,8,-7.4*,34%*,i
COc1ccccc1CCC(=O)OCC(=O)c1c(N)n(CC(C)C)c(=O)n(C)c1=O,i,1,-4,-5.7*,43%*,i
CC1CCCCN1CCNC(=O)CN1C(=O)CSc2ccc(S(=O)(=O)N3CCCCC3)cc21 (stereo not given),i,-1,3,-6.7*,45%*,i
Cc1cc(C)cc(-n2c(C)cc(/C=N/NC(=O)CN(c3c(C)cccc3C)S(C)(=O)=O)c2C)c1,i,-3,2,i,.,.
C=C(C)[C@H]1CC=C(C)C(=O)C1,.,4,-4,.,.,.
CCOc1ncccc1C(=O)NCC1COc2ccccc2O1 (stereo not given),i,-3,1,-5.2*,67%*,i
CCOc1ccc(N/C(SCc2cccc([N+](=O)[O-])c2)=C(/C#N)C(N)=O)cc1,i,4,-6,i,.,.
O=C(O)c1cnn(-c2nc(-c3ccc(Br)cc3)cs2)c1C(F)(F)F,i,4,2,-8.9*,i,i
COc1cc(OC)cc(N(C(=O)CNC(=O)c2cccs2)C(C(=O)NCC2CCCO2)c2ccccc2)c1 (stereo not given),i,-4,-5,i,.,.
CCCNC(=O)c1ccc(COc2ccc(C)cc2)o1,i,-6,-11,-5*,52%*,i
CC(=O)c1ccc(-n2c(=O)[nH]c(=O)c3c(N)c(C(=O)c4ccc(Cl)cc4)sc32)cc1,i,-3,3,i,.,.
O=[N+]([O-])c1cc(Br)cc(C=Nc2ccc3c(c2)OCO3)c1O,i,-11,-20,-8*,32%*,i
O=C(Nc1cccc([N+](=O)[O-])c1)C(=O)N1CCCCC1,i,8,-6,-5*,i,i
